The source made the active and inactive calls. The rule behind the calls is not given here.
Legend:
U-87 MG [1] = assay: Cytotoxicity against human U87 cells assessed as reduction in cell viability incubated for 72 hrs by AlamarBlue assay; format: functional, cell-based, U-87MG ATCC
[2] = Drug localization in mitochondria of human U87 cells at 20 uM incubated for 45 mins by Mitotracker staining-based confocal fluorescence microscopy; format: ADME; conditions: u-87mg atcc, 0.75 h
Procedure, shortened: (§1)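 U87 cells seeded at 10 000/well in imaging chambers and left overnight. Exposed to 20 μM compound in FluoroBrite DMEM for 45 min at 37 °C, then washed with HBSS. Stained 15 min with LysoTracker (1:10 000) or MitoTracker (1:15 000), plus NucBlue nuclear stain. Imaged live by confocal microscopy at 60×, dye excited at 633 nm. Colocalization scored by Pearson's correlation coefficient.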

[3] = Drug localization in lysosome of human U87 cells at 20 uM incubated for 45 mins by Lysotracker staining-based confocal fluorescence microscopy; format: ADME; conditions: u-87mg atcc, 0.75 h; procedure, shortened: as §1
U-87 MG [4] = assay: Cytotoxicity against human U87 cells assessed as reduction in cell viability at 0.001 to 10 uM incubated for 72 hrs by AlamarBlue assay; format: functional, cell-based; conditions: U-87MG ATCC
Procedure, shortened: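 U87 cells, grown in DMEM/F12 with 10% FBS, seeded at 5000/well and left overnight. Compounds added in protein-free hybridoma medium (PFHM II) to final 0.001–10 μM and incubated 72 h at 37 °C. Viability read by AlamarBlue, 2 h, fluorescence Ex/Em 560/590 nm. IC50 taken relative to the lowest concentration beyond which no further cell death occurs.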

[5] = Toxicity in […] mouse xenografted with luciferase and RFP reporter expressing human U87 cells assessed as effect on body weight at 10 mg/kg, iv administered at day 4 and day 8 post inoculation and six injections weekly measured after 5 weeks; format: organism-based; conditions: in vivo, 840 h
U-87 MG [6] = assay: Antitumor activity against luciferase and RFP reporter expressing human U87 cells xenografted in Fox1nu mouse assessed as decrease in tumor burden at 10 mg/kg, iv administered at day 4 and day 8 post inoculation and six injections weekly measured after 5 weeks by bioluminescence imaging analysis; format: functional, organism-based; conditions: U-87MG ATCC
U-87 MG [7] = assay: Antitumor activity against luciferase and RFP reporter expressing human U87 cells xenografted in Fox1nu mouse assessed as decrease in tumor size at 10 mg/kg, iv administered at day 4 and day 8 post inoculation and six injections weekly measured after 5 weeks by bioluminescence imaging analysis; format: functional, organism-based; conditions: U-87MG ATCC

| SMILES | Drug uptake [2] | Drug uptake [3] | IC50 (U-87 MG [1]) [nM] | other results |
| --- | --- | --- | --- | --- |
| O=C(CCS)Nc1ccn([C@@H]2O[C@H](CO)[C@@H](O)C2(F)F)c(=O)n1 |  |  | 11 |  |
| CCCN1/C(=C/C=C2\CCCC(/C=C/C3=[N+](CCC)c4ccccc4C3(C)C)=C2Cl)C(C)(C)c2ccccc21.[Cl-] | Active | Active | 7100 |  |
| CC1(C)C(/C=C/C2=C(SCCC(=O)Nc3ccn([C@H]4C[C@H](O)[C@@H](CO)O4)c(=O)n3)C(=C/C=C3/N(CCCCCC(=O)O)c4ccccc4C3(C)C)/CCC2)=[N+](CCCCCC(=O)O)c2ccccc21 |  |  |  | Activity (U-87 MG [4]): Active |
| Nc1ccn([C@@H]2O[C@H](CO)[C@@H](O)C2(F)F)c(=O)n1 [GEMCITABINE] |  |  | 8.2 | Activity [5]: Non-Toxic; Activity (U-87 MG [6]): Active; Activity (U-87 MG [7]): inactive |

Second part, led by results:

| Drug uptake [2] | Drug uptake [3] | SMILES | IC50 (U-87 MG [1]) [nM] | other results |
| --- | --- | --- | --- | --- |
| Active | Active | CC1(C)C(/C=C/C2=C(Cl)C(=C/C=C3/N(CCCCCC(=O)O)c4ccccc4C3(C)C)/CCC2)=[N+](CCCCS(=O)(=O)O)c2ccccc21.[Cl-] |  |  |
| Not Active |  | CC1(C)C(/C=C/C2=C(SCCC(=O)Nc3ccn([C@@H]4O[C@H](CO)[C@@H](O)C4(F)F)c(=O)n3)C(=C/C=C3/N(CCCCCC(=O)O)c4ccccc4C3(C)C)/CCC2)=[N+](CCCCS(=O)(=O)O)c2ccccc21.[Cl-] |  |  |
| Active | Active | CC1(C)C(/C=C/C2=C(SCCC(=O)Nc3ccn([C@@H]4O[C@H](CO)[C@@H](O)C4(F)F)c(=O)n3)C(=C/C=C3/N(CCCCS(=O)(=O)O)c4ccccc4C3(C)C)/CCC2)=[N+](CCCCS(=O)(=O)O)c2ccccc21.[Cl-] | 20.7 |  |

— ChEMBL document CHEMBL4321807, “Cyanine-Gemcitabine Conjugates as Targeted Theranostic Agents for Glioblastoma Tumor Cells” (J Med Chem, 2019)
